The source made the active and inactive calls. The rule behind the calls is not given here.
Tests used:
LoVo = experiment: Antiproliferative activity against human LoVo cells; assay type: functional, cell-based
In short: (§1)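 Growth densities of Caco-2 (colorectal), LoVo (colon) and PC3MM2 (prostate) adenocarcinoma cultures monitored after compound exposure to measure proliferation.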

PC-3 = experiment: Antiproliferative activity against human PC3 cells; assay type: functional, cell-based; in short: as §1
[1] = target: Phosphatidylinositol 4,5-bisphosphate 3-kinase catalytic subunit alpha isoform (Homo sapiens, UniProt P42336); experiment: Inhibition of GST-GRP1-fused PI3Kalpha by microtiter plate based fluorescence polarization assay
Sequence of Phosphatidylinositol 4,5-bisphosphate 3-kinase catalytic subunit alpha isoform (P42336 whole entry, the tested form may be a part, canonical isoform): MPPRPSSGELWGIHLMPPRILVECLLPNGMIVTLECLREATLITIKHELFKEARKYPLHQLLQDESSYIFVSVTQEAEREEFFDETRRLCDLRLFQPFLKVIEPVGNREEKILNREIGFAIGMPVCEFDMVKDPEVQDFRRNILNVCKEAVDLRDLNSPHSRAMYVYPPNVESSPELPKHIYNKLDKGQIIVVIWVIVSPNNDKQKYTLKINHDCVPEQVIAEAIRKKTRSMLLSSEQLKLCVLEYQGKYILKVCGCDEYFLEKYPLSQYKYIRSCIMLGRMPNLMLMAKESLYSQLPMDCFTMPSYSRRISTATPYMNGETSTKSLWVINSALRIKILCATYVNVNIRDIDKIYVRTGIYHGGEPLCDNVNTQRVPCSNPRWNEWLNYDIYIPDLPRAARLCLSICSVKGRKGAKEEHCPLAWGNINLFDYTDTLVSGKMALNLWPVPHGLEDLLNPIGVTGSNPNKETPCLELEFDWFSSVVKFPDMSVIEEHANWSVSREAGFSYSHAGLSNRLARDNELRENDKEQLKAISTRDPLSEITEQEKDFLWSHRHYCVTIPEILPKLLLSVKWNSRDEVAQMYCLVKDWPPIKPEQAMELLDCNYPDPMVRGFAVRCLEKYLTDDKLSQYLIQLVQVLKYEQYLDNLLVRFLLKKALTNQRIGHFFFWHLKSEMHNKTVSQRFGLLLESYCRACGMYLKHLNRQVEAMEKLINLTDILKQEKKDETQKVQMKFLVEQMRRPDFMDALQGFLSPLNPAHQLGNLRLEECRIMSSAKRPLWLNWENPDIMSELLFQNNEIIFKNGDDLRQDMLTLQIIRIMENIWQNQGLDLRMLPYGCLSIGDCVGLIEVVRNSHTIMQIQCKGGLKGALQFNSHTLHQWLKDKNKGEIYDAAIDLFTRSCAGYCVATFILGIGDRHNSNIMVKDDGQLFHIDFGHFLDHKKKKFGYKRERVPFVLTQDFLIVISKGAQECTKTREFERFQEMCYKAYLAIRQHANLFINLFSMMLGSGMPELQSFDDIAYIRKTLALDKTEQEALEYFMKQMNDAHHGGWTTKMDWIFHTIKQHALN

[2] = target: Phosphatidylinositol 4,5-bisphosphate 3-kinase catalytic subunit gamma isoform (Homo sapiens, UniProt P48736); experiment: Inhibition of GST-GRP1-fused PI3Kgamma by microtiter plate based fluorescence polarization assay
Sequence of Phosphatidylinositol 4,5-bisphosphate 3-kinase catalytic subunit gamma isoform (P48736 whole entry, the tested form may be a part, canonical isoform): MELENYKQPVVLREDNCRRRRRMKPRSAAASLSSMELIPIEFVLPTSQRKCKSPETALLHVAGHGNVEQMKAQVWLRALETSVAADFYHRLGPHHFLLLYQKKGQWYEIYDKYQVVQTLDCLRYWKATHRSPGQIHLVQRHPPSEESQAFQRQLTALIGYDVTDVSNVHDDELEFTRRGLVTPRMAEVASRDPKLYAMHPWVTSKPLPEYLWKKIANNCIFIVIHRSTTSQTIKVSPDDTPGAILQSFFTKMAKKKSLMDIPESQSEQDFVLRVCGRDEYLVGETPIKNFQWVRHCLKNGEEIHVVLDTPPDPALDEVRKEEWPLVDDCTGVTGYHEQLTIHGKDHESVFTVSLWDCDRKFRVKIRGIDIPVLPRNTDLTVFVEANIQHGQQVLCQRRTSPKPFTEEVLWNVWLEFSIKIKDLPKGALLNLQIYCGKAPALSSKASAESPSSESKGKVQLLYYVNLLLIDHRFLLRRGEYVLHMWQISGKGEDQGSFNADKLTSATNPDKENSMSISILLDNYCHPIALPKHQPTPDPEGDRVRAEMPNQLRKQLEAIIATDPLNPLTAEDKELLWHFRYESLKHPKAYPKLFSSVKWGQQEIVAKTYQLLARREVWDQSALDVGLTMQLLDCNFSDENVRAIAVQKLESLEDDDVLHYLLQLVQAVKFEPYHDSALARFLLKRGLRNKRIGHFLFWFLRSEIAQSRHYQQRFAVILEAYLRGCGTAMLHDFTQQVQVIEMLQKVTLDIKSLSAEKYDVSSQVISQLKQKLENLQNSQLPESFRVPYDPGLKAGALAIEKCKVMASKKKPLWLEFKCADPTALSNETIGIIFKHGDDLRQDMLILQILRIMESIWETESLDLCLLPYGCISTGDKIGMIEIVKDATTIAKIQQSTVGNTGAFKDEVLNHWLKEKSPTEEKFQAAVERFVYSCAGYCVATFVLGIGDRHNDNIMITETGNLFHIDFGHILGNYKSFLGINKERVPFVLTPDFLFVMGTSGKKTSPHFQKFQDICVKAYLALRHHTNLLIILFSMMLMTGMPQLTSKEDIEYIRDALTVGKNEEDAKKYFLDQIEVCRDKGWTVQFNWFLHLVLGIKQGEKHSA
In short: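 Fluorescence polarization assay monitoring PIP3 production by PI3K p110α or p110γ. IC50 values are the means of two experiments, SD ±10%.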

[3] = target: Serine/threonine-protein kinase mTOR (Homo sapiens, UniProt P42345); experiment: Inhibition of human TOR in HEK293 cells by DELFIA; assay type: cell-based
In short: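 DELFIA-format assay detecting phosphorylated His6-S6K substrate. IC50 values are the means of two experiments, SD ±10%.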

Caco-2 = experiment: Antiproliferative activity against human Caco-2 cells; assay type: functional, cell-based; in short: as §1
[4] = Selectivity ratio of IC50 for human TOR to IC50 for PI3Kalpha
[5] = Selectivity ratio of IC50 for PI3Kgamma to IC50 for PI3Kalpha
MDA-MB-361 = experiment: Inhibition of PI3K in human MDA-MB-361 cells assessed as reduction of phosphorylated Akt (T308) level at 3 to 30 uM after 4 hrs by immunoblotting; assay type: cell-based
In short: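 MDA-361 breast adenocarcinoma cells were treated in growth media for 4 h with the indicated doses, with a DMSO control. Lysates were immunoblotted for phospho-Akt T308, and for cleaved PARP as an apoptosis marker.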

Row | Structure (SMILES) | IC50 (LoVo) [nM] | IC50 (PC-3) [nM] | IC50 [1] [nM] | IC50 [2] [nM] | IC50 [3] [nM] | IC50 (Caco-2) [nM] | Ratio IC50 [4] | Ratio IC50 [5] | inhibition (MDA-MB-361)
1 | OCc1cccc(-c2nc(N3CCOCC3)c3cnn(C4CCN(Cc5ccccc5)CC4)c3n2)c1 | 511 | 345 | 25 | 975 | 90 | 1340 |  |  | 
2 | CS(=O)(=O)c1ccc(-c2nc(N3CCOCC3)c3nc[nH]c3n2)cc1 |  |  | 1760 | 5830 |  |  |  |  | 
3 | OCc1cccc(-c2nc(N3CCOCC3)c3ncn(C4CCNCC4)c3n2)c1 | 1870 | 2360 | 58 |  |  | 4500 | > 100 | 11 | 
4 | CS(=O)(=O)Nc1cccc(-c2nc(N3CCOCC3)c3nc[nH]c3n2)c1 |  |  | 4380 | 7910 |  |  |  |  | 
5 | OCc1cccc(-c2nc(N3CCOCC3)c3ncn(CC4CCN(Cc5ccccc5)CC4)c3n2)c1 | 3080 | 9270 | 248 | 1650 |  | 5790 |  |  | 
6 | Oc1cccc(-c2nc(N3CCOCC3)c3ncn(CC4CCN(Cc5ccccc5)CC4)c3n2)c1 | 3510 | 7350 | 199 | 2380 |  | 6490 |  |  | 
7 | Oc1cccc(-c2nc(N3CCOCC3)c3cnn(C4CCN(Cc5ccccc5)CC4)c3n2)c1 | 1610 | 940 |  | 2370 | 83 | 5970 |  |  | 
8 | Oc1cccc(-c2nc(N3CCCCC3)c3nc[nH]c3n2)c1 |  |  | 3770 | 10300 |  |  |  |  | 
9 | c1cc2ccc(-c3nc(N4CCOCC4)c4nc[nH]c4n3)cc2[nH]1 |  |  | 2330 | 7370 | 150 |  |  |  | 
10 | Oc1cccc(-c2nc(N3CCOCC3)c3ncn(C4CCNCC4)c3n2)c1 | 2020 | 1520 | 65 | 131 | 870 | 4040 |  |  | 
11 | Oc1cccc(-c2nc(N3CCOCC3)c3cnn(C4CCNCC4)c3n2)c1 | 1580 | 922 |  | 993 |  | 5580 |  |  | 
12 | c1nc2c(N3CCOCC3)nc(-c3ccc4c(c3)OCO4)nc2[nH]1 |  |  | 1210 | 6910 |  |  |  |  | 
13 | c1nc2c(N3CCOCC3)nc(-c3ccc4c(c3)OCCO4)nc2[nH]1 |  |  | 3480 | 7580 |  |  |  |  | 
14 | Oc1cccc(-c2nc(N3CCOCC3)c3ncn(C4CCN(Cc5ccccc5)CC4)c3n2)c1 | 1950 | 1110 | 80 | 10800 |  | > 10000 |  |  | 
15 | OCc1cccc(-c2nc(N3CCOCC3)c3ncn(C4CCN(Cc5ccccc5)CC4)c3n2)c1 | 1050 | 1280 |  |  | 691 | 5170 |  |  | Active

More lines, main results first:

Row | IC50 (LoVo) [nM] | IC50 (PC-3) [nM] | IC50 [1] [nM] | IC50 [2] [nM] | IC50 [3] [nM] | IC50 (Caco-2) [nM] | Ratio IC50 [4] | Ratio IC50 [5] | Structure (SMILES) | inhibition (MDA-MB-361)
16 |  |  | 2540 | 8560 |  |  |  |  | Oc1ccc(-c2nc(N3CCOCC3)c3nc[nH]c3n2)cc1 | 
17 |  |  | 2380 | 8000 |  |  |  |  | c1nc2c(N3CCOCC3)nc(-c3ccsc3)nc2[nH]1 | 
18 |  |  | 6700 | 10000 |  |  |  |  | NC(=O)c1ccc(-c2nc(N3CCOCC3)c3nc[nH]c3n2)cc1 | 
19 |  |  | 2910 | 8300 |  |  |  |  | N#Cc1cccc(-c2nc(N3CCOCC3)c3nc[nH]c3n2)c1 | 
20 | > 10000 | > 10000 | 640 | 6740 |  | > 10000 |  |  | c1csc(-c2nc(N3CCOCC3)c3nc[nH]c3n2)c1 | 
21 |  |  | 3900 | 7910 |  |  |  |  | CS(=O)(=O)c1cccc(-c2nc(N3CCOCC3)c3nc[nH]c3n2)c1 | 
22 |  |  | 2890 | 7970 |  |  |  |  | OCc1ccc(-c2nc(N3CCOCC3)c3nc[nH]c3n2)cc1 | 
23 | 7310 | > 10000 | 667 | 5140 |  | > 10000 |  |  | Oc1ccccc1-c1nc(N2CCOCC2)c2nc[nH]c2n1 | 
24 |  |  | 3790 | 11000 |  |  |  |  | c1nc2c(N3CCOCC3)nc(-c3ccoc3)nc2[nH]1 | 
25 |  |  | 232 |  | 2380 |  |  |  | Oc1cccc(-c2nc(N3CCOCC3)c3nc[nH]c3n2)c1 | 

Source: ChEMBL document CHEMBL1153204, “Novel purine and pyrazolo[3,4-d]pyrimidine inhibitors of PI3 kinase-alpha: Hit to lead studies” (Bioorg Med Chem Lett, 2010)
